These results are taken from paper PMC3838201 (Circulation, 2013).

Like-named read-outs stand apart in the source and are kept apart here.

Data set [1] deals with recombinant human DDAH1 (rhDDAH1) (Homo sapiens, UniProt O94760). Briefly: Colorimetric microplate DDAH activity assay. It counts as biochemical.
Data set [2] deals with human microvascular endothelial cells. Briefly: Intracellular ADMA in human endothelial cells. It counts as cell-based. Conditions: 20 μM, 24 hours. In short, it runs like this:
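HMEC-1 microvascular endothelial cells in serum-free DMEM got test compound (20 μM final), a known DDAH1 inhibitor as control, or DMSO vehicle for 3 h. Medium was then switched to DMEM with 10% FBS, 4mM HEPES and penicillin/streptomycin (pH 7.6), 37°C/5% CO2, until 24 h. Cells were washed and lysed; protein measured by Coomassie; intracellular ADMA by ELISA. Duplicate experiments; unpaired t-test versus vehicle.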

Data set [3] relates to human saphenous vein segments. Briefly: NOx release from human saphenous vein segments. The conditions noted are these: 24 hours; in the presence or absence of A23187 (0.5 μM); omeprazole 3–100 μM, L-257 100 μM. The procedure, abridged:
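Saphenous vein segments harvested during CABG surgery were rinsed in lactated Ringer's solution, cut into 0.5 cm pieces and held in endothelial cell medium. They were kept basal or stimulated with A23187 (0.5 μM) for 24 hours with test compound, a reference DDAH1 inhibitor or vehicle. Griess reaction measured total nitrite (NOx) in the conditioned medium. Duplicate experiments, mean ± SEM, one-way ANOVA with Bonferroni post-test versus vehicle.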

The target in data set [4] is T1, rhDDAH1 (Homo sapiens, UniProt O94760). Briefly: Reversibility study by inhibitor dilution. The conditions noted are these: DDAH 30 μM pre-incubated with inhibitor, serially diluted. It counts as biochemical. The procedure, abridged: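 DDAH (30 μM, 100-fold above the enzymatic assay concentration) was pre-incubated with test compound at three concentrations, then diluted. Recovery of enzymatic activity was read by fluorometric DDAH assay, with a known DDAH1 inhibitor as control.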
T1 sequence (O94760 whole entry): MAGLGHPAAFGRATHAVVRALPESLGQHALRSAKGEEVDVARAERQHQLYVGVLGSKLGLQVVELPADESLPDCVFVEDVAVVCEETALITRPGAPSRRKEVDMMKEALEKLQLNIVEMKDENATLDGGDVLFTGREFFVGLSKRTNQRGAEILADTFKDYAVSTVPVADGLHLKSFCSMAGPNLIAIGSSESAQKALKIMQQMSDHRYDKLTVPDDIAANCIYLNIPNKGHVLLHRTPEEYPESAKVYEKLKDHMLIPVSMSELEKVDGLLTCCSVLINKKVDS

For data set [5] the following is noted: single oral dose of 30 mg, cited from earlier work.
A short description of data set [6]: Serum ADMA levels in mice in vivo. The conditions noted are these: C57BL/6J mice; 30 mg/kg/day subcutaneous; 5-week study period. Details: species or system mouse.
A further data set addresses DDAH (Homo sapiens, UniProt O94760). Put plainly: High throughput screen for DDAH inhibitors. It counts as biochemical. Conditions: primary hits of the screen of about 130,000 small molecules. The procedure, abridged:
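Purified recombinant human DDAH1 was used in a DDAH activity assay to screen a library of about 130,000 small molecules. Activity was monitored by colorimetric and fluorometric assays. Hits were compounds inhibiting DDAH by more than 30%. Primary hits were then validated with orthogonal colorimetric and fluorimetric activity assays.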

In data set [7] the target is T1, rhDDAH1. Put plainly: Surface plasmon resonance enzyme-drug binding study. The conditions noted are these: 12.5–100 μM; rhDDAH1 amine coupled to CM5 chip; pH 6.5. In short, it runs like this:
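rhDDAH1 was purified with HEPES elution (10mM HEPES in PBS) to avoid competing amines, then amine-coupled to a CM5 chip. Test compound from a DMSO stock, or DMSO vehicle, was diluted in 100mM Na2HPO4, pH 6.5. It was passed over the chip at 4 concentrations (serial dilution, 12.5–100 μM). Binding was followed in real time as sensorgram peaks, in duplicate experiments.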

For data set [8], the system named is HMVECs. Briefly: Western blot of DDAH1 and DDAH2 expression in HMVECs. It counts as cell-based, human. Conditions: 3–100 μM for 24 hours. (A western blot detects proteins with antibodies after separation by electrophoresis.)
For a further data set, the system named is mouse thoracic aorta. Briefly: Vascular reactivity of isolated mouse thoracic aorta ex vivo. The conditions noted are these: aorta exposed for 24 hours.
Data set [9] deals with HMVECs. Put plainly: Western blot of eNOS and phospho-eNOS in HMVECs. The conditions noted are these: HMVEC lysate, normalized to β-actin. It counts as cell-based, human. The procedure, abridged: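 Endothelial cell lysates (20 μg) from cells exposed to test compound or vehicle were analysed by Western blot for total eNOS and phospho-eNOS. VEGF (50 ng/mL) served as positive control for eNOS phosphorylation. Bands were normalized to β-actin.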

The subject of data set [10] is primary human microvascular endothelial cells (HMVECs). Briefly: Intracellular NOx in endothelial cells. It counts as cell-based. The conditions noted are these: 24 hours; lysates, normalized to total protein. The procedure, abridged: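 Primary HMVECs were exposed to vehicle or various concentrations of test compound for 24 h, with a selective DDAH1 inhibitor as control. Total nitrite (NOx) in cell lysates was measured by Griess reaction and normalized to total protein. Values come from duplicate experiments.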

The mark [11] stands for this setting: IC50, 8 point concentration range 0.78–100 μM, Mean ± SEM, triplicate.

Sequence of recombinant human DDAH1 (rhDDAH1) (O94760 whole entry): as above
Sequence of DDAH (O94760 whole entry): as above

`COc1ccc2nc([S@@+]([O-])Cc3ncc(C)c(OC)c3C)[nH]c2c1` [Esomeprazole, esomeprazole]: in data set [1] (setting [11]), the IC50 (in general, the point on the concentration scale where inhibition reaches its midpoint) worked out at 52 ± 5 µM. Further, the “increase of intracellular ADMA compared to vehicle control” value in [2] is recorded as ~ 30%.
`COCCNC(N)=NCCC[C@H](N)C(=O)O` [L-257]: the “NOx released from isolated human saphenous veins” value in data set [3] was “significantly inhibited”. On rhDDAH1 [4], the “reversibility of inhibition of DDAH enzymatic activity upon dilution” value is on record as “complete reversibility upon dilution”. Further, in [2] (control DDAH inhibitor), the “effect on intracellular ADMA” value is recorded as “increased ADMA”.
For the molecule `Cc1c(OCC(F)(F)F)ccnc1C[S+]([O-])c1nc2ccccc2[nH]1` (stereo not shown) [Lansoprazole, lansoprazole], the Cmax in [5] (read-out: maximum plasma concentration (Cmax)) was 2 to 6 µM. The “time to maximum plasma concentration” value in data set [5] is no more than 3 h. Moreover, the “increase of serum ADMA compared to vehicle control” value in [6] is “about 20%”. The “inhibition of DDAH in high throughput screen” value against DDAH is “more than 30%”. Also, in data set [2], the “increase of intracellular ADMA compared to vehicle control” value is reported as ~ 30%.
With `COc1ccc2[nH]c([S+]([O-])Cc3ncc(C)c(OC)c3C)nc2c1` (stereo not shown) [Omeprazole, omeprazole], the “binding to DDAH (SPR sensorgram)” value at rhDDAH1 [7] is “direct interaction between the PPI and DDAH”. Further, the “protein expression of DDAH1 and DDAH2” value in the data set on HMVECs [8] is on record as “neither regulated the expression of DDAH1 nor that of DDAH2”. Besides, in the data set on mouse thoracic aorta, the “contraction to phenylephrine (PE)” value was “enhanced the contraction to phenylephrine”, the “endothelium independent vasorelaxation to sodium nitroprusside” value is given as “did not effect” and the “relaxation to acetylcholine (ACh)” value is reported as “blunted the relaxation to acetylcholine”. For the same molecule, in the data set on HMVECs [9], the “expression of total eNOS and active eNOS (phospho-eNOS)” value is “downregulated”. Besides, in data set [1] (setting [11]), the IC50 was 58 ± 5 µM. Besides, in [1] (IC50, IC50 value used to set the concentrations of the reversibility study), the IC50 was roughly 60 µM. Also, the “NOx released from isolated human saphenous veins” value in [3] is “significantly inhibited”. Also, the “reversibility of inhibition of DDAH enzymatic activity upon dilution” value at rhDDAH1 [4] is “rapid and almost complete reversibility”. Also, the “inhibition of DDAH in high throughput screen” value against DDAH is recorded as “more than 30%”. Further, in data set [10], the “levels of nitrogen oxides (NOx) in cultured endothelial cells” value is “dose-dependently reduced”.
Consider `COc1ccnc(C[S+]([O-])c2nc3ccc(OC(F)F)cc3[nH]2)c1OC` (stereo not shown) [Pantoprazole, pantoprazole], for which the “inhibition of DDAH in high throughput screen” value on DDAH is given as “more than 30%”.
For the molecule `COc1ccc2[nH]c([S+]([O-])Cc3ncc(C)c(OC)c3C)nc2n1` (stereo not shown) [Tenatoprazole, tenatoprazole], the IC50 in data set [1] worked out at 61 ± 1.5 µM. In addition, the “inhibition of DDAH in high throughput screen” value against DDAH is reported as “more than 30%”.
